These results are taken from ChEMBL document CHEMBL1131231, “New azole antifungals. 2. Synthesis and antifungal activity of heterocyclecarboxamide derivatives of 3-amino-2-aryl-1-azolyl-2-butanol” (1998).

Values after ≈ are worked out from the molar mass of the structure shown.

What all share (assay type): functional
The test system of assay [1] is Mus musculus. The experiment in a line: In vivo antifungal activity against murine candidosis model after peroral administration with 0.5 mg/kg for 5 days.(percent protection for 100% mortality with fluconazole-treated group.). The conditions noted are these: route oral. An outline of the steps: (§1)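 Second murine systemic Candida albicans model. Mice, n = 10 per group, dosed orally once daily for 5 days after infection. Animals observed for 65 days, with survival rate as read-out and vehicle controls included. Reported as % protection on the day of 100% mortality in the untreated group or in the fluconazole-treated group.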

The subject of assay [2] is Mus musculus. Nature of the assay: In vivo antifungal activity against murine candidosis model after peroral administration with 0.5 mg/kg for 5 days.(percent protection for 100% mortality with untreated group). The settings on record: route oral. An outline of the steps: as §1
The subject of assay [3] is Candida albicans. The experiment in a line: In vivo antifungal activity against murine candidosis model after peroral administration with 1 mg/kg at various time intervals. (percent protection for 100% mortality with fluconazole-treated group.). The conditions noted are these: route oral. Put shortly:
(§2)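 Male mice, groups of 10, infected iv with 0.2 mL Candida albicans at (2–8) × 10⁷ cfu/mL. Oral suspension in 1% Tween + 0.2% carboxymethylcellulose in water, given 1, 4 and 24 h post-infection; vehicle controls and a fluconazole group at the same dose. Survival scored on days 1, 2, 3, 5, 7, 9, reported as % surviving on the day untreated, or fluconazole-treated, mortality reached 100%.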

The subject of assay [4] is Candida albicans. Nature of the assay: In vivo antifungal activity against murine candidosis model after peroral administration with 1 mg/kg at various time intervals. (percent protection for 100% mortality with untreated group). The settings on record: route oral. Put shortly:
as §2

Assay [5] in a line: The compound was tested in vitro for antifungal activity against 10 yeasts. An outline of the steps: (§3)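 Agar dilution on Kimmig's agar with 0.5% glycerol; ATCC or clinical isolates, inocula at 10⁵ cfu/mL. Drugs from 800 μg/mL stock in 50% ethanol, 2-fold serial dilutions 80 to 0.03 μg/mL in plates. Incubated 25 °C, 48 h for yeasts, 120 h for filamentous fungi. Value is geometric mean of MICs (μg/mL); >80 taken as 160, ≤0.03 as 0.03.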

A short description of assay [6]: The compound was tested in vitro for antifungal activity against 6 filamentous fungi. Put shortly:
as §3

Turning to `C[C@@H](n1cnc2cc(-c3ccc(C#N)cc3)sc2c1=O)[C@](O)(Cn1cncn1)c1ccc(F)cc1F`, the Protection amounted to 40% in assay [1], 100% in assay [2], 100% in assay [3] and 100% in assay [4]. Further, the results for the MIC in assay [5] and in assay [6] were 0.3 µg/mL (≈ 0.595 µM) and 13 µg/mL (≈ 25.8 µM), respectively.

For orientation: MIC means the lowest concentration found to suppress growth.
